In brackets after ≈: the same amount, converted by molar mass. Numbered stars: 1 amine (or outer) side, 2 acyl side, 3 side chain; on linkers, the order of the positions; unused ones are H or OH. Bridge positions count the residues as written; N and C are the ends. Square brackets hold non-standard residues; d marks the D form. Peptide text beside a SMILES is read from it. * marks the point of attachment. hTyr(3S-OH,4S-OH,3'-OSO3H) = N[C@H](C(=O)O)[C@H](O)[C@@H](O)c1ccc(O)c(OS(=O)(=O)O)c1; Orn(4R-OH,5R-OH) = O=C([C@H](C[C@@H](O)[C@@H](O)N[*:3])N[*:1])[*:2]; Pro(3S-OH,4S-Me) = C[C@H]1CN[C@H](C(=O)O)[C@H]1O; X1 = CCCCCOc1ccc(-c2cc(-c3ccc(C(=O)*)cc3)no2)cc1; Gln(3R-OH) = NC(=O)C[C@@H](O)[C@H](N)C(=O)O; Hyp = O=C(O)[C@@H]1C[C@@H](O)CN1
Columns and labels:
Format in all cases: functional
[1] = system: [Candida] intermedia; assay: Antifungal activity against Candida intermedia isolated from candidemia patient by AFST-EUCAST microdilution method; settings: Sungouiella intermedia
[2] = system: Meyerozyma guilliermondii; assay: Antifungal activity against Candida guilliermondii isolated from candidemia patient by AFST-EUCAST microdilution method
[3] = system: Candida parapsilosis; assay: Antifungal activity against Candida parapsilosis isolated from candidemia patient by AFST-EUCAST microdilution method; settings: Lodderomyces parapsilosis
[4] = Antifungal activity against Candida pulcherrima isolated from candidemia patient by AFST-EUCAST microdilution method; settings: Metschnikowia pulcherrima
[5] = system: Candida albicans; assay: Antifungal activity against Candida albicans isolated from candidemia patient by AFST-EUCAST microdilution method
[6] = system: Pichia kudriavzevii; assay: Antifungal activity against Candida krusei isolated from candidemia patient by AFST-EUCAST microdilution method
[7] = system: Wickerhamomyces anomalus; assay: Antifungal activity against Candida pelliculosa isolated from candidemia patient by AFST-EUCAST microdilution method; settings: Hansenula anomala
[8] = system: Candida tropicalis; assay: Antifungal activity against Candida tropicalis isolated from candidemia patient by AFST-EUCAST microdilution method
[9] = system: Clavispora lusitaniae; assay: Antifungal activity against Clavispora lusitaniae isolated from candidemia patient by AFST-EUCAST microdilution method
[10] = system: Candida dubliniensis; assay: Antifungal activity against Candida dubliniensis isolated from candidemia patient by AFST-EUCAST microdilution method
[11] = system: Yarrowia lipolytica; assay: Antifungal activity against Candida lipolytica isolated from candidemia patient by AFST-EUCAST microdilution method
[12] = system: Diutina rugosa; assay: Antifungal activity against Candida rugosa isolated from candidemia patient by AFST-EUCAST microdilution method
[13] = system: Nakaseomyces glabratus; assay: Antifungal activity against Candida glabrata isolated from candidemia patient by AFST-EUCAST microdilution method
[14] = system: Kluyveromyces marxianus; assay: Antifungal activity against Candida kefyr isolated from candidemia patient by AFST-EUCAST microdilution method
[15] = system: Pichia kudriavzevii; assay: Antifungal activity against Candida krusei ATCC 6258 isolated from candidemia patient by AFST-EUCAST microdilution method
Method in brief: (§1)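 Designated quality-control strain included on every testing occasion and run by the AFST-EUCAST broth microdilution reference procedure (EDef 7.1) alongside the clinical isolates. Its MICs were checked against the reference range for EUCAST-evaluated drugs. Pure standard compounds were used: azoles, amphotericin B, flucytosine and echinocandins.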

[16] = system: Candida parapsilosis; assay: Antifungal activity against Candida parapsilosis ATCC 22019 isolated from candidemia patient by AFST-EUCAST microdilution method; settings: Lodderomyces parapsilosis; method in brief: as §1

Compound	MIC [1]	MIC [2]	MIC90 [3]	MIC [4]	MIC90 [5]	MIC90 [6]	MIC [7]	MIC90 [8]	MIC90 [9]	MIC [10]	MIC [11]	MIC [12]	MIC90 [13]	MIC [14]	also measured
Nc1nc(=O)[nH]cc1F [FLUCYTOSINE]	64 µg/mL (≈ 496 µM)	0.12 µg/mL (≈ 0.93 µM)	0.5 µg/mL (≈ 3.87 µM)	0.12 µg/mL (≈ 0.93 µM)	2 µg/mL (≈ 15.5 µM)	2 µg/mL (≈ 15.5 µM)	0.12 µg/mL (≈ 0.93 µM)	0.5 µg/mL (≈ 3.87 µM)	2 µg/mL (≈ 15.5 µM)	0.12 µg/mL (≈ 0.93 µM)	0.12 µg/mL (≈ 0.93 µM)	0.5 µg/mL (≈ 3.87 µM)	0.25 µg/mL (≈ 1.94 µM)	0.12 µg/mL (≈ 0.93 µM)	
CCC(C)n1ncn(-c2ccc(N3CCN(c4ccc(OCC5COC(Cn6cncn6)(c6ccc(Cl)cc6Cl)O5)cc4)CC3)cc2)c1=O (stereo not drawn) [ITRACONAZOLE]	0.12 µg/mL (≈ 0.17 µM)	1 µg/mL (≈ 1.42 µM)	0.12 µg/mL (≈ 0.17 µM)	0.12 µg/mL (≈ 0.17 µM)	0.5 µg/mL (≈ 0.709 µM)	0.12 µg/mL (≈ 0.17 µM)	0.25 µg/mL (≈ 0.354 µM)	0.12 µg/mL (≈ 0.17 µM)	0.25 µg/mL (≈ 0.354 µM)	0.06 µg/mL (≈ 0.085 µM)	0.12 µg/mL (≈ 0.17 µM)	0.03 µg/mL (≈ 0.0425 µM)	0.5 µg/mL (≈ 0.709 µM)	0.25 µg/mL (≈ 0.354 µM)	MIC [6]: 0.12 µg/mL (≈ 0.17 µM); MIC [8]: 0.12 µg/mL (≈ 0.17 µM); MIC [13]: 0.5 µg/mL (≈ 0.709 µM)
CCCCCOc1ccc(-c2cc(-c3ccc(C(=O)N[C@H]4C[C@@H](O)[C@@H](O)NC(=O)[C@@H]5[C@@H](O)[C@@H](C)CN5C(=O)[C@H]([C@H](O)CC(N)=O)NC(=O)[C@H]([C@H](O)[C@@H](O)c5ccc(O)c(OS(=O)(=O)O)c5)NC(=O)[C@@H]5C[C@@H](O)CN5C(=O)[C@H]([C@@H](C)O)NC4=O)cc3)no2)cc1 [MICAFUNGIN] (X1-[Orn(4R-OH,5R-OH)]T[Hyp][hTyr(3S-OH,4S-OH,3'-OSO3H)][Gln(3R-OH)][Pro(3S-OH,4S-Me)]; lactam 1-C)	0.03 µg/mL (≈ 0.0236 µM)	0.25 µg/mL (≈ 0.197 µM)	2 µg/mL (≈ 1.57 µM)	0.03 µg/mL (≈ 0.0236 µM)	0.06 µg/mL (≈ 0.0472 µM)	0.12 µg/mL (≈ 0.0945 µM)	0.5 µg/mL (≈ 0.394 µM)	0.12 µg/mL (≈ 0.0945 µM)	0.12 µg/mL (≈ 0.0945 µM)	0.03 µg/mL (≈ 0.0236 µM)	0.03 µg/mL (≈ 0.0236 µM)	0.03 µg/mL (≈ 0.0236 µM)	0.25 µg/mL (≈ 0.197 µM)	4 µg/mL (≈ 3.15 µM)	MIC [15]: 0.5 µg/mL (≈ 0.394 µM); MIC [16]: 0.5 µg/mL (≈ 0.394 µM)
CC[C@@H]([C@H](C)O)n1ncn(-c2ccc(N3CCN(c4ccc(OC[C@@H]5CO[C@@](Cn6cncn6)(c6ccc(F)cc6F)C5)cc4)CC3)cc2)c1=O [POSACONAZOLE]	0.25 µg/mL (≈ 0.357 µM)	0.12 µg/mL (≈ 0.171 µM)	0.12 µg/mL (≈ 0.171 µM)	0.03 µg/mL (≈ 0.0428 µM)	0.12 µg/mL (≈ 0.171 µM)	0.5 µg/mL (≈ 0.713 µM)	0.03 µg/mL (≈ 0.0428 µM)	0.12 µg/mL (≈ 0.171 µM)	0.03 µg/mL (≈ 0.0428 µM)	0.01 µg/mL (≈ 0.0143 µM)	0.03 µg/mL (≈ 0.0428 µM)	0.03 µg/mL (≈ 0.0428 µM)	0.25 µg/mL (≈ 0.357 µM)	0.25 µg/mL (≈ 0.357 µM)	MIC [9]: 0.03 µg/mL (≈ 0.0428 µM)
C[C@@H](c1ncncc1F)[C@](O)(Cn1cncn1)c1ccc(F)cc1F [VORICONAZOLE]	0.06 µg/mL (≈ 0.172 µM)	0.06 µg/mL (≈ 0.172 µM)	0.06 µg/mL (≈ 0.172 µM)	0.25 µg/mL (≈ 0.716 µM)	0.03 µg/mL (≈ 0.0859 µM)	1 µg/mL (≈ 2.86 µM)	0.12 µg/mL (≈ 0.344 µM)	0.12 µg/mL (≈ 0.344 µM)	0.5 µg/mL (≈ 1.43 µM)	0.03 µg/mL (≈ 0.0859 µM)	0.03 µg/mL (≈ 0.0859 µM)	0.01 µg/mL (≈ 0.0286 µM)	0.5 µg/mL (≈ 1.43 µM)	4 µg/mL (≈ 11.5 µM)	MIC [3]: 0.06 µg/mL (≈ 0.172 µM); MIC [5]: 0.01 µg/mL (≈ 0.0286 µM)

From ChEMBL document CHEMBL1629658, “A 10-year survey of antifungal susceptibility of candidemia isolates from intensive care unit patients in Greece” (2009)
